Tests used:
[1] = system: G-proteins in GDP-less membranes of CHO-M2 cells; experiment: Kinetics of [35S]GTPγS binding to GDP-less membranes; design: species or system Chinese hamster
Outline: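 GDP-less CHO-M2 membranes, 30°C. Association of 1 nM [³⁵S]GTPγS was measured after 20 min pre-incubation with buffer or 100 µM agonist, ±50 µM GDP. For dissociation, membranes were preloaded 90 min with 1 nM [³⁵S]GTPγS ±50 µM GDP, then chased with 1 µM GTPγS alone or with agonist. Filtration on glass-fibre filters, scintillation counting. Three experiments in quadruplicate; exponential association/dissociation fits.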

[2] = biological target: T1, human M2 muscarinic receptor (Homo sapiens, UniProt P08172); experiment: Agonist-stimulated [35S]GTPγS binding to membranes from M2 CHO cells; type: biochemical
T1 sequence (P08172 1-466): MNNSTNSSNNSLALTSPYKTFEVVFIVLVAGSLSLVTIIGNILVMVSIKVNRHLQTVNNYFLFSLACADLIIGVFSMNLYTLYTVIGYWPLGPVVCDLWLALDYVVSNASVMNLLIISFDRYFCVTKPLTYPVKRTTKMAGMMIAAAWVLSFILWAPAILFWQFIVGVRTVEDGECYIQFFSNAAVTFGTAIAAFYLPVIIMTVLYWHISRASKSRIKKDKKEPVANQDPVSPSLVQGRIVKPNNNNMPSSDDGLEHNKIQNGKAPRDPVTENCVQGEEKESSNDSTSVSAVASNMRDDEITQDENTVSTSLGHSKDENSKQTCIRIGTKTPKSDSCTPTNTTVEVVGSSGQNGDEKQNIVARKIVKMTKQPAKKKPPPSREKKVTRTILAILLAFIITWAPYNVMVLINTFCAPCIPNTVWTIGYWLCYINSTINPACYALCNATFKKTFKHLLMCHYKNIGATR

[3] = biological target: T2, M2 receptor-G-protein complex (Homo sapiens, UniProt P08172); type: binding
T2 sequence (P08172 1-466): T1 sequence (P08172 1-466)

[4] = system: G-proteins in GDP-less membranes of CHO-M2 cells; experiment: Kinetics of [3H]GDP binding to GDP-less membranes; design: species or system Chinese hamster; conditions: 100 nM NMS (Figure 4 right)
Outline: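 GDP-less CHO-M2 membranes, 30°C. Association of 500 nM [³H]GDP was measured after 20 min pre-incubation with buffer, 10 or 100 µM agonist, or 0.1 µM antagonist. For dissociation, membranes were prelabelled with 500 nM [³H]GDP for 180 min, then chased with 50 µM GDP alone or with ligand. Slow and fast rate constants came from biphasic fits.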

Gq/11 G-proteins [5] = biological target: T3, Gq/11 G-proteins (Homo sapiens, UniProt P08172); type: binding, Chinese hamster; conditions: Gq/11, 10 µM [3H]GDP
T3 sequence (P08172 1-466): T1 sequence (P08172 1-466)

Gi/o G-proteins [6] = biological target: T4, Gi/o G-proteins (Homo sapiens, UniProt P08172); experiment: biochemical; type: binding, Chinese hamster
T4 sequence (P08172 1-466): T1 sequence (P08172 1-466)

Gq/11 G-proteins [7] = biological target: T3, Gq/11 G-proteins; experiment: [35S]GTPγS binding to Gq/11 G-proteins; type: biochemical, Chinese hamster; conditions: Gq/11, text
[8] = biological target: T1, human M2 muscarinic receptor; experiment: Competition of agonists with 1 nM [3H]NMS binding
Gs/olf G-proteins [9] = biological target: T5, Gs/olf G-proteins (Homo sapiens, UniProt P08172); experiment: biochemical; type: biochemical, Chinese hamster
T5 sequence (P08172 1-466): T1 sequence (P08172 1-466)

Gs/olf G-proteins [10] = biological target: T5, Gs/olf G-proteins; experiment: biochemical; type: binding, Chinese hamster
Gi/o G-proteins [11] = biological target: T4, Gi/o G-proteins; experiment: biochemical; type: biochemical, Chinese hamster
[12] = biological target: T2, M2 receptor-G-protein complex; type: binding; conditions: Eqn 8, GDP-less membranes, 1 nM [3H]NMS
[13] = 1 nM [35S]GTPγS, GDP-less membranes, no GDP, no ligand
[14] = NMS (100 nM), presence of 50 µM GDP

Structure (SMILES): Nc1nc2c(ncn2[C@@H]2O[C@H](COP(=O)(O)OP(=O)(O)OP(O)(O)=S)[C@@H](O)[C@H]2O)c(=O)[nH]1 [GTPγS, guanosine-5′-γ−thiotriphosphate]
- Beq [1, 13]: 5.66 ± 0.22 fmol·µg^−1protein
- koff [1, 13]: 9e-05 ± 3.61e-06 s⁻¹

Structure (SMILES): C[N+]1(C)[C@@H]2C[C@@H](OC(=O)[C@H](CO)c3ccccc3)C[C@H]1[C@@H]1O[C@@H]12 [NMS, N-methylscopolamine]
- behaviour in [35S]GTPγS binding ([2]; Figures 1 and 8): inverse agonist
- effect on [3H]GDP binding ([3]; 10 µM [3H]GDP, increasing ligand concentration): did not affect
- cooperativity between NMS and GDP ([3]; Figures 6 and 7): neutral
- Beq of [35S]GTPγS ([1]; GDP-less membranes, 50 µM GDP +100 nM NMS): 1.20 ± 0.11 fmol·µg^−1protein
- effect on dissociation kinetics of [35S]GTPγS [1, 14]: did not change
- slowing of association of [35S]GTPγS [1, 14]: 25%
- effect on GDP dissociation [4]: only slightly slows down

Structure (SMILES): O=C1CCCN1CC#CCN1CCCC1 [Oxotremorine]
- effect on [3H]GDP equilibrium binding (Gq/11 G-proteins [5]): no effect
- EC50 [2]: 1020 nM
- maximal increase of [35S]GTPγS binding (Emax) [2]: 2.8 fold increase
- EMAX [fold over basal] ([2]; 500 pM [35S]GTPγS, 50 µM GDP): 2.78 ± 0.06 fold over basal
- nH ([2]; Hill coefficient, Eqn 2): 0.92 ± 0.03
- Kd (Gi/o G-proteins [6]): 11.7 nM
- pα (Gi/o G-proteins [6]; Gi/o, cooperativity between agonist and [3H]GDP binding): −2.1 ± 0.2
- stimulation of [35S]GTPγS binding (Gq/11 G-proteins [7]): no stimulation
- flow[%] ([8]; Control (crude membranes), fraction of receptors in low-affinity state): 66 ± 8%
- flow[%] ([8]; GDP-less membranes): 13 ± 4 %
- change of high-affinity KI in GDP-less membranes vs control ([8]; GDP-less vs control membranes): not changed
- Ki ([8]; pKi high, Control (crude membranes)): 11.7 nM
- Ki ([8]; pKi high, GDP-less membranes): 11.2 nM
- Ki ([8]; pKi, +1 µM GTPγS, monophasic): 550 nM
- Ki ([8]; pKi, +50 µM GDP, monophasic): 417 nM
- EC50 (Gs/olf G-proteins [9]): 7410 nM
- EMAX (Gs/olf G-proteins [9]; Gs/olf): 1.53 ± 0.01 fold increase over basal binding
- factor of cooperativity α between binding of [3H]GDP and agonist (pα) ([3]; 10 µM [3H]GDP, GDP-less membranes, n=3): −1.8 ± 0.1
- Kd (Gs/olf G-proteins [10]): 10.7 nM
- pα (Gs/olf G-proteins [10]; Gs/olf, cooperativity between agonist and [3H]GDP binding): −0.78 ± 0.08
- EC50 (Gi/o G-proteins [11]): 933 nM
- EMAX (Gi/o G-proteins [11]; Gi/o): 2.72 ± 0.05 fold increase over basal binding
- reduction of agonist affinity by GDP (factor of cooperativity β) [12]: 60 fold

Reference: PMC3051377 (British Journal of Pharmacology, 2011)
